Source: PubChem (several laboratories)
The list is not random: actives were taken first. Their share in the collection is about 0.79%.
PKA-R2B act: activators of human PKA-R2B complex | PKA-R2B holoenzyme dissociation, Cy5-IP20 fluorescence polarization; R2B truncated from residue 108, S112A mutant; 0% DMSO only, 100% 113 µM cGMP | activation, % at 11.4 µM | 340,000 compounds, 0.079% hits | AID 504700;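 active = activation above a cutoff set at the mean over all compounds plus 3 SD, cut at about 18% in these data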;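 note: higher means more holoenzyme dissociation and a rise in polarization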
PKA-R1A act: activators of PKA-R1A complex; P00514+P68181; PKA-R1A dissociation, Cy5-IP20 fluorescence polarization; scaled: DMSO 0%, 113 µM cGMP 100%; activation, % at 11.4 µM; 340,000 compounds, 0.083% hits; AID 504707;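 active = percent activation above the mean of all tested compounds plus 3 SD, cut at about 19% in these data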;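 note: higher means more PKAc released from R1A so a rise in polarization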
UCH37 inh: blocks the human deubiquitinase UCH37. 330,000 compounds, 0.33% hits. purified proteasome/UCH37, Ub-AMC cleavage fluorescence. inhibition, % (no concentration beside the values);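 active = mean inhibition over replicate wells above about 20%, limit read from the data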
Target sequence (Q9Y5K5 whole entry, looked up): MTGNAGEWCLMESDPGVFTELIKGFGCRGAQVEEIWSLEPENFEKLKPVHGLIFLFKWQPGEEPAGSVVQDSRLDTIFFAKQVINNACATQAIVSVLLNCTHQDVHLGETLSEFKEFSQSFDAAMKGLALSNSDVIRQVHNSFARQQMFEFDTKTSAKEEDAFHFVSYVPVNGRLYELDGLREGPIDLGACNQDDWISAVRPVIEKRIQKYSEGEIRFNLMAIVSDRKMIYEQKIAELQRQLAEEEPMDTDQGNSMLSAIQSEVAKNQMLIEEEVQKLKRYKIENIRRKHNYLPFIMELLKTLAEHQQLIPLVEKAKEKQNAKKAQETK
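Schedule: 30 min plus 25 min, room temperature / Material: human UCH37 within purified proteasomes / Technique: AMC fluorescence intensity at 355/460 nm / Buffer or medium: pH 7.4 Tris-HCl (50 mM) with ovalbumin, ATP-MgCl2, DTT / Controls: wells without proteasome as full block, compound-free enzyme plus substrate as uninhibited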
Rin1 Abl inh: inhibitors of human Rin1-Abl protein interaction. 360,000 compounds, 0.4% hits. inhibition, % at 7.35 µM. TR-FRET Rin1/Abl binding, biochemical. AID 588664. P00519+Q13671; in the data active = inhibition above about 5%, passing the limit was not always enough
Rin1-Abl confirm: Rin1-Abl interaction inhibition confirmation | AID 602124 | TR-FRET Rin1-Abl binding, purified proteins | shares compounds with Rin1 Abl inh | 1,300 compounds, 49% hits | inhibition, % at 7.35 µM
GFP quench: counter-screen for Rin1-Abl inhibitors: GFP fluorescence quenchers. shares compounds with Rin1 Abl inh. inhibitors/quenchers counterscreen. inhibition, % at 6.75 µM. 1,300 compounds, 8.5% hits;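 note: ABL1-eGFP fusion protein alone without its partner RIN1-SBP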
GFP quench dose: quenches GFP in dose response, Rin1-Abl counter-screen; IC50, µM; 230 tested, under 10 active; AID 602182; shares compounds with Rin1 Abl inh; GFP fluorescence interference/quenching counterscreen; call rule not given here;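 note: ABL1-eGFP fusion protein alone without its RIN1 binding partner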
Of the large screens only hits and unclear results are named; the others gave an inactive call (follow-up assays come after a bar, where shown). Cut-off read from the data, not from the text of the source, unless noted: active = inhibition above about 6.5%; inactive = the rest.

CC(=O)c1c(C(C)=O)c(C)n(-c2ccc(O)cc2)c1C	none
Cc1cc(C(=O)CSCCCn2c(=O)[nH]c3ccccc32)c(C)n1C	none
Cc1ccc(-n2c(=O)c3sccc3n(CC(=O)N3CCCC3)c2=O)cc1	Rin1 Abl inh 5.8 | Rin1-Abl confirm inactive | GFP quench inactive
COc1ccccc1CNc1nc(NCc2ccc(NC(C)=O)cc2)c2sccc2n1	Rin1 Abl inh 10 (no result: PKA-R2B act, PKA-R1A act, UCH37 inh) | Rin1-Abl confirm 7.8 | GFP quench inactive
O=C(NCc1ccco1)Nc1cccc2ccccc12	none
O=C(O)c1ccc2nc(-c3ccco3)c(-c3ccco3)nc2c1	Rin1 Abl inh 14 | Rin1-Abl confirm inactive | GFP quench inactive
OC(CC1CC12c1ccccc1-c1ncccc12)(c1ccccc1)c1ccccc1 (stereo not given)	none
CCN(CC)c1ccc(C(=C2C=CC(=[N+](CC)CC)C=C2)c2ccc(N(CC)CC)cc2)cc1	Rin1 Abl inh 19 | Rin1-Abl confirm 17 | GFP quench 52
COc1ccc(C(=O)C2CCCN(Cc3cccn3-c3nccs3)C2)cc1OC (stereo not given)	Rin1 Abl inh 6.0 | Rin1-Abl confirm inactive | GFP quench inactive
Cc1ccc(NC(=O)CN2C(=O)NC(C)(c3ccccc3)C2=O)c(C)c1 (stereo not given)	none
Nc1cc(C(=O)c2ccccc2)ccc1N1CCOCC1	none
CC(C)c1nc2c(c(=O)c3ccccc3n2C)c(=O)n1CCc1ccccc1	none (no result: PKA-R2B act, PKA-R1A act, UCH37 inh)
O=C(CSC1=NCCS1)NC(NC(=O)CSC1=NCCS1)c1ccccc1	none
O=c1[nH]c2ccccc2n1CCCSCCCn1c(=O)[nH]c2ccccc21	Rin1 Abl inh 8.7 | Rin1-Abl confirm 14 | GFP quench inactive
